In ChEMBL document CHEMBL5653630, “Activation of the p53-MDM4 regulatory axis defines the anti-tumour response to PRMT5 inhibition through its role in regulating cellular splicing” (Sci Rep, 2018) one finds GI50 and Activity data, which are given here for 2 compounds.

What is called GI50 is the concentration that inhibits growth by half.

Molecules are shown by their SMILES. Activity calls are given as the source filed them. The rule behind the calls is not given here.

What all share (assay type): functional
Test [1] has as its system HeLa. Put plainly: Antiproliferative activity against human HeLa cells assessed as cell growth inhibition incubated for 10 days. The settings on record: 240 h, time 10 day. An outline of the steps:
(§1)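 Outsourced panel run in 384-well plates. Cells were grown in RPMI-1640/10% FBS or a special medium at 37°C, 5% CO2. Compound was added 24 h after seeding as a 10-point, 3.16-fold series in 0.1% DMSO. Medium was refreshed and cells re-dosed at 168 h, with a time-zero plate kept. At 240 h cells were fixed, nuclei stained and imaged. gIC50 is growth midway between untreated and time zero, from a 4-parameter fit.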

For test [2], the system named is SW1417. Kind of test: Antiproliferative activity against human SW1417 cells assessed as cell growth inhibition incubated for 10 days. The settings on record: SW1417, 240 h, time 10 day.
For test [3], the system named is A549. Put plainly: Antiproliferative activity against human A549 cells assessed as cell growth inhibition incubated for 10 days. The settings on record: A549, 240 h, time 10 day. An outline of the steps: (§2)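 Cells kept in RPMI-1640 with 10% FBS, 2 mM L-alanyl-L-glutamine and 1 mM Na pyruvate (or a special medium) at 37°C, 5% CO2. Compound added 24 h after seeding, 10 concentrations in 3.16-fold dilution, 0.1% DMSO final. Medium replaced and cells re-dosed at 168 h; 240 h incubation. Nuclei fixed, dye-stained and imaged. gIC50 = growth midway between untreated and time-zero cell counts, from a 4-parameter fit.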

The subject of test [4] is MG-63. Kind of test: Antiproliferative activity against human MG-63 cells assessed as cell growth inhibition incubated for 10 days. The settings on record: MG-63, 240 h, time 10 day.
The subject of test [5] is SW684. Put plainly: Antiproliferative activity against human SW684 cells assessed as cell growth inhibition incubated for 10 days. The settings on record: SW684, 240 h, time 10 day.
The test system of test [6] is SCC-9. Kind of test: Antiproliferative activity against human SCC-9 cells assessed as cell growth inhibition incubated for 10 days. The settings on record: SCC-9, 240 h, time 10 day.
A short description of test [7]: Antiproliferative activity against human BM-1604 cells assessed as cell growth inhibition incubated for 10 days. The settings on record: BM-1604, 240 h, time 10 day. An outline of the steps: as §2
The test system of test [8] is LS174T. Kind of test: Antiproliferative activity against human LS174T cells assessed as cell growth inhibition incubated for 10 days. The settings on record: 240 h, time 10 day.
The test system of test [9] is HEC-1-A. Kind of test: Antiproliferative activity against human HEC-1-A cells assessed as cell growth inhibition incubated for 10 days. The settings on record: 240 h, time 10 day. The gist of the method:
as §1

Test [10] relates to COLO 205. Kind of test: Antiproliferative activity against human COLO 205 cells assessed as cell growth inhibition incubated for 10 days. The settings on record: COLO 205, 240 h, time 10 day. An outline of the steps: as §2
In test [11] the test system is SNU-5. Put plainly: Antiproliferative activity against human SNU-5 cells assessed as cell growth inhibition incubated for 10 days. The settings on record: SNU-5, 240 h, time 10 day.
Test [12] deals with NCI-H747. Kind of test: Antiproliferative activity against human NCI-H747 cells assessed as cell growth inhibition incubated for 10 days. The settings on record: NCI-H747, 240 h, time 10 day.
Test [13] deals with SK-N-DZ. Put plainly: Antiproliferative activity against human SK-N-DZ cells assessed as cell growth inhibition incubated for 10 days. The settings on record: 240 h, time 10 day.
Test [14] relates to Malme-3M. Kind of test: Antiproliferative activity against human Malme-3M cells assessed as cell growth inhibition incubated for 10 days. The settings on record: 240 h, time 10 day.
Test [15] concerns D283 Med. Put plainly: Antiproliferative activity against human D283 Med cells assessed as cell growth inhibition incubated for 10 days. The settings on record: 240 h, time 10 day. An outline of the steps: as §1
Test [16] concerns U-251. Put plainly: Antiproliferative activity against human U-251MG cells assessed as cell growth inhibition incubated for 6 days by celltiter-glo assay. The settings on record: U-251, 144 h, time 6 day. An outline of the steps: (§3)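 Cells seeded in 384-well plates at an optimized density and held 24 h. CellTiter-Glo luminescence read at Day 0 and Day 6. Four-parameter fit. gIC50 = midpoint of the growth window between DMSO and T0. Curves required ≥1.5 population doublings.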
(In general: In ATP-based viability assays light output follows the ATP content of the culture.)

In test [17] the test system is CAKI-1. Kind of test: Antiproliferative activity against human CAKI-1 cells assessed as cell growth inhibition incubated for 10 days. The settings on record: CAKI-1, 240 h, time 10 day. An outline of the steps: as §2
Test [18] deals with NCI-H295R. Put plainly: Antiproliferative activity against human NCI-H295R cells assessed as cell growth inhibition incubated for 10 days. The settings on record: 240 h, time 10 day.
The test system of test [19] is COR-L23. Put plainly: Antiproliferative activity against human COR-L23 cells assessed as cell growth inhibition incubated for 10 days. The settings on record: COR-L23, 240 h, time 10 day. The gist of the method:
as §1

Test [20] can be described thus: Antiproliferative activity against human RKOE6 cells assessed as cell growth inhibition incubated for 10 days. The settings on record: RKOE6, 240 h, time 10 day.
Test [21] deals with SU.86.86. Put plainly: Antiproliferative activity against human SU-86-86 cells assessed as cell growth inhibition incubated for 10 days. The settings on record: SU.86.86, 240 h, time 10 day.
Test [22] concerns SR. Put plainly: Antiproliferative activity against human SR cells assessed as cell growth inhibition incubated for 10 days. The settings on record: 240 h, time 10 day.
Test [23] relates to SCC-25. Kind of test: Antiproliferative activity against human SCC-25 cells assessed as cell growth inhibition incubated for 10 days. The settings on record: SCC-25, 240 h, time 10 day.
Test [24] relates to OE33. Kind of test: Antiproliferative activity against human OE33 cells assessed as cell growth inhibition incubated for 10 days. The settings on record: OE33, 240 h, time 10 day.
Test [25] concerns JVM-2. Kind of test: Induction of cell cycle arrest in human JVM-2 cells assessed as increase in 2n cell population measured upto 5000 nM measured for 3 days by propidium iodide staining based flow cytometric analysis. The settings on record: time 3.0 day.
For test [26], the system named is KMS-11. Put plainly: Antiproliferative activity against human KMS-11 cells assessed as cell growth inhibition incubated for 6 days by celltiter-glo assay. The settings on record: KMS-11, 144 h, time 6 day. The gist of the method:
as §3

Turning to `O=C(NC[C@H](O)CN1CCc2ccccc2C1)c1ccnc(NC2CCC2)c1`, the GI50 was 230 nM in test [1]; 773 nM in test [2]; 80.9 nM in [3]; 96 nM in [4]; 1170 nM in test [5]; 747 nM in test [6]. The GI50 stood at 142 nM in [7]; 170 nM in test [8]; 2440 nM in [9]; 10000 nM in test [10]; 110 nM in test [11]; 2580 nM in test [12]. In addition, the GI50 in [13] worked out at 257 nM; in [14] it was 265 nM; in [15], 23.5 nM; in test [16], 3490 nM; in [17], 68.8 nM; in test [18], 10000 nM. For the same compound, the GI50 in test [19] was determined as 147 nM; in [20], 210 nM; in test [21], 934 nM; in test [22] it was 275 nM; in [23], 273 nM; in test [24] it was 231 nM.

On to `CC(=O)N1CCC(Nc2cc(C(=O)NC[C@H](O)CN3CCc4ccccc4C3)ncn2)CC1` [PEMRAMETOSTAT], for which, in [25], the outcome was Active. Further, the 50% growth inhibitory concentration (GI50) in test [26] came to 66 nM.
